Assay outcomes from PubChem.
Autophagy mod: alters autophagy in cells | actives 0.98% (n = 190,000) | calls only at 10 µM (by protocol) | MEF GFP-LC3 puncta imaging; test concentration mostly 10 µM;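 active means percentage of spot-positive cells more than 3 SD above its plate mean, without a fluorescence outlier flag or 80% toxicity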;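 further: spot-positive cell cutoff set from DMSO-treated cells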
HKDC1 inhibitor: blocks human hexokinase HKDC1 activity; Q2TB90; recombinant HKDC1, G6PDH/diaphorase resazurin coupled fluorescence; inhibition, % at 20 µM; actives 0.16% (n = 340,000); AID 493160;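 active means inhibition above about 35% when tested at 20 µM, limit read from the data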;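 further: plate controls were DMSO wells with enzyme for no effect and DMSO wells lacking enzyme for full effect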
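Test system: recombinant HKDC1 (HK5) hexokinase enzyme, produced in-house; Amount: enzyme 5 µg/mL final; Buffer or medium: Tris pH 8.0 buffer with MgCl2, Tween-20, BSA, BME; Reagent: glucose and ATP substrates; Doses: 20 µM test compound, 1% DMSO; Incubation: 90 min reaction incubation at room temperature, dark; Detection: resorufin fluorescence at 613 nm.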
Tb hexokinase: blocks Trypanosoma brucei hexokinase 1 activity; recombinant TbHK1, G6PDH-coupled NADH A340; inhibition, % at 10 µM; actives 0.11% (n = 220,000); AID 1430;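 active means inhibition of 50% or more in the single-dose primary screen; inactive means inhibition below 50%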
PERK inh: blocks human PERK kinase; Q9NZJ5; CHO PERK-DD fusion, SEAP luminescence translation reporter; inhibition, % at 5.6 µM; actives 0.17% (n = 220,000); AID 1416;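 active means inhibition above the mean inhibition of all tested compounds plus 3 SD, set separately per screening campaign, cut at about 2.9% in these data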;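 further: PERK kinase domain activated by AP20187 dimerizer at 100 nM; 0% = DMSO with dimerizer and 100% = rapamycin at 8.4 µM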
Dynein transport: dynein cargo transport inhibition | AID 1381 | actives 0.47% (n = 220,000) | z-score, hits read low | 3617.4 mouse cells, GR-EGFP nuclear translocation imaging; test concentration mostly 20 µM; stimulated with dexamethasone, 1 µM; stronger effect = lower value;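 active means plate z-score of nuclear minus cytoplasmic receptor signal below a set negative limit, without overly bright fluorescence or cell loss, cut at about -3.5 in these data, passing the limit was not always enough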;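 further: z-score of nuclear minus cytoplasmic ring GR-EGFP intensity difference per well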
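Buffer or medium: tet-free medium with charcoal-stripped serum / Also added: dexamethasone agonist, 1.0 µM final, for 30 min / Timing: induction 48 h, compound 1 h, agonist 30 min / Measured by: high-content fluorescence imaging after fixation / Read-out: nuclear-to-cytoplasmic GR-EGFP distribution per well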
HSV replic up: HSV replication enhancement. HSV replication augmentation in cells, fold increase. maximum fold increase. actives 0.005% (n = 220,000); in the data active means maximum fold increase above about 1.5; tested in PC3 cells
G6PDH counter: counter-screen for TbHK1 inhibitors: Leuconostoc G6PDH inhibition; purified G6PDH, NADH absorbance, 1 h; inhibition, % at 10 µM; shares compounds with Tb hexokinase; AID 2516; actives 7% (n = 210);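 active means at least 50% inhibition in the glucose-6-phosphate dehydrogenase coupled counterscreen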
TbHK1 rescreen: T. brucei hexokinase 1 inhibition, rescreen; shares compounds with Tb hexokinase; inhibition, % at 10 µM; recombinant TbHK1, G6PDH-coupled NADH A340 absorbance; actives 10% (n = 210);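 active means inhibition of at least 50% in both of the two screening runs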;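 further: 0% and 100% set by the maximum and minimum signal control wells on each plate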
Starred values were filed as active, the others as inactive; i = inactive; ? = inconclusive; . = no result given. Hits are enriched below; roughly 1.2% of the tested compounds scored in any of these assays.

SMILES	Autophagy mod	HKDC1 inhibitor	Tb hexokinase	PERK inh	Dynein transport	HSV replic up	G6PDH counter	TbHK1 rescreen
O=C(O)C1CCCCC1C(=O)NCCCN1CCOCC1 (configuration not stated)	i	-4	51*	1	-1.2	i	-7	-3
COC(=O)c1[nH]c(=O)c2ccccc2c1OCc1ccccc1	i	0	54*	0	-1.2	i	-31	-27
COc1ccc(CCNC(=O)c2nnn(CC(=O)Nc3ccccc3C)c2N)cc1OC	i	2	55*	-1	-0.35	i	-6	-7
C[n+]1c(/C=C/c2ccc(O)cc2)ccc2ccccc21	.	3	.	.	.	.	.	.
Cc1ccc(-c2nc(N)s[n+]2-c2ccccc2)cc1	i	-6	98*	0	-1.1	i	14	95*
O=C(c1ccco1)N1CCN(C(=O)c2cn(-c3ccccc3)nc2-c2ccccc2)CC1	.	0	.	.	.	.	.	.
CC(NCC(=O)Nc1cc(S(=O)(=O)N2CCOCC2)ccc1N1CCOCC1)c1ccco1 (configuration not stated)	.	2	.	.	.	.	.	.
O=[N+]([O-])c1cc(/C=N\Nc2nccs2)ccc1O	i	.	50*	0	2.6	.	-65	56*
COc1ccc(C(=O)O/N=C(\C)c2nccs2)cc1	i	0	-9	0	0.42	i	.	.
O=S(=O)(NC(CO)Cc1ccccc1)c1ccc(Br)cc1F (configuration not stated)	.	-2	.	.	.	.	.	.
Cc1cccc(NC(=S)NNC(=O)c2cc3c(s2)CCC(C)C3)c1C (configuration not stated)	i	-15	71*	0	1.5	i	-34	-1
COc1ccc2nc(NCc3ccccc3)[nH]c2c1	i	-2	5	0	-0.29	i	.	.
COc1cc(C2C(C#N)=C(N)Oc3cc(N(C)C)ccc32)cc2c1OCO2 (configuration not stated)	i	-2	59*	0	-0.76	.	-7	-13
Cc1cc(NC(=O)COC(=O)CCCOc2ccc(Cl)cc2C)no1	i	0	55*	2	0.68	i	0	-4
COc1ccc(S(=O)(=O)NCC2CCCN(C(=O)c3ccccc3)C2)cc1 (configuration not stated)	i	-6	-4	0	0.22	i	.	.
Cc1c(NC(=O)CC(=O)Nc2c(C)n(C)n(-c3ccccc3)c2=O)c(=O)n(-c2ccccc2)n1C	i	-7	74*	1	-0.25	i	-5	4
CCSc1nc(C(F)(F)F)cc(=O)n1-c1ccccc1	i	5	5	1	-0.13	i	.	.
NS(=O)(=O)c1ccc(CCNC(=O)c2cccc(S(=O)(=O)N3CCCC3)c2)cc1	.	-7	.	.	.	.	.	.
O=C(C1CCN(S(=O)(=O)c2cccc3nsnc23)CC1)N1CCc2ccccc2C1	i	8	54*	-1	-0.14	.	-30	-19
O=C(c1ccco1)[C@@H]1[C@@H]2C(=O)N(c3ccc(Br)cc3)C(=O)[C@@H]2C2c3ccccc3C=CN21 (some centres not stated)	i	2	-10	0	0.51	?	.	.
CC(C)CNC(=O)NC1C(NC(=O)NCC(C)C)N(C)C(=O)N1C (configuration not stated)	i	-2	57*	-1	-0.46	i	-9	-2
Cc1c(C#N)c(NC(=O)CCl)n(Cc2ccccc2)c1C	i	12	1	1	-2.9	i	.	.
CC(=O)N1CCN(C(=O)c2cccc(NS(=O)(=O)c3ccc(Br)cc3)c2)CC1	.	-3	.	.	.	.	.	.
C/C(=N\Nc1nncc2ccccc12)c1cccc(OC(F)F)c1	.	2	.	.	.	.	.	.
CC(=NNC(=S)Nc1ccccc1Cl)c1ccccn1	.	-38	.	.	.	.	.	.
SMILES	Autophagy mod	HKDC1 inhibitor	Tb hexokinase	PERK inh	Dynein transport	HSV replic up	G6PDH counter	TbHK1 rescreen
O=c1c2cc(F)ccc2sn1-c1ccccc1	.	3	.	.	.	.	.	.
CC1CCC(NC(=O)c2cc3c(s2)CCCC3)CC1 (configuration not stated)	.	-3	.	.	.	.	.	.
O=C1CN(C(=O)COC(=O)CCC(=O)c2ccc3c(c2)OCCO3)c2ccccc2N1	i	-1	50*	0	-0.51	i	-6	-5
Cc1oc(-c2ccccc2F)nc1CSCC(=O)NC1CC1	.	-1	.	.	.	.	.	.
CCOc1ccccc1C(=O)Nc1cc(C)ccc1NC(=O)c1ccco1	.	-4	.	.	.	.	.	.
O=C(O)CCCCC1CCSS1 (configuration not stated)	i	1	86*	1	0.31	i	-39	96*
Nc1nonc1-c1nc2ccccc2n1CC(=O)N/N=C\c1ccc(-c2ccc(Cl)cc2)o1	i	1	52*	2	-0.51	i	108*	13
CC(C)c1ccc(C(=O)COC(=O)C(O)c2ccccc2)cc1 (configuration not stated)	.	-6	.	.	.	.	.	.
COC(=O)c1c(C)[nH]c(C(=O)CSc2ccc(Cl)cc2)c1C	i	4	50*	0	0.039	i	-6	-11
O=C(/C=C/c1cc[n+](CC(=O)c2ccc3cccc4c3c2CC4)cc1)c1ccc2cccc3c2c1CC3	.	19	75*	-1	-0.59	i	100*	45
O=C(CSc1n[nH]c(=O)n1Cc1ccccc1)Nc1ccc(N2CCOCC2)cc1	.	-1	.	.	.	.	.	.
CCCn1c(SCC(=O)Nc2ccccc2CC)nnc1C(C)C	i	1	65*	-2	-0.61	i	3	2
CCOC(=O)CC1C(=O)NCCN1c1nc2c(C)cccn2c(=O)c1/C=C1\SC(=S)N(CC(C)C)C1=O (configuration not stated)	.	.	-17	-2	-3.5	?	.	.
Cc1ccc(S(=O)(=O)N2[C@@H](c3ccc(F)cc3)C(C(=O)O)=CC[C@H]2c2cccs2)cc1	.	-4	.	.	.	.	.	.
Cc1ccc(S(=O)(=O)N2CCOC2CNC(=O)C(=O)NCCCN2CCOCC2)cc1 (configuration not stated)	.	3	.	.	.	.	.	.
COC(=O)C1=C(NC(=O)c2ccc(C)c(C)c2)CCS1	i	13	57*	1	-0.97	i	1	-1
CNc1nc(-c2ccccc2)[n+](-c2ccc(C)cc2)s1	i	19	61*	0	-1.1	i	17	85*
COC(=O)NCCOC(=O)N(O)c1ccc(Br)cc1	i	-2	57*	0	-0.036	i	-1	3
CCN(CC)S(=O)(=O)c1ccc(C(=O)NC2=C(C(=O)OC)SCC2)cc1	i	13	55*	-1	-0.45	i	-82	-34
CSc1ccc(S(=O)(=O)NC2CC2)cc1	.	4	.	.	.	.	.	.
